Source: PubChem (SRMLSC)
Only some compounds are listed: those with a hit (about 2.6% of all), similar ones and a draw of the others.
Yeast growth inh: growth inhibitors of yeast BB579 in restrictive medium, primary screen, yeast lifespan-shortening project, S. cerevisiae; AID 804, 2007; OD615, 48 h; actives 0.51% (n = 140,000); inhibition, % at 10 µM;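 active = inhibition above a set limit, 3 SD over the mean compound inhibition, cut at about 44% in these data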
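System: Saccharomyces cerevisiae DeaD strain BB579, replicative lifespan model yeast | Buffer or medium: Restrictive glucose-based CSMM-D medium | Times: 4 h preincubation and 48 h exposure at 30 °C | Detection: OD615 turbidity measurement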
RAM network inh: inhibitors of the yeast RAM network, primary screen, dse1pr::URA3 reporter, 5-FOA selection | S. cerevisiae dse1pr::URA3 reporter, 5-FOA growth OD615, 2 d; analog-sensitive cbk1-as2 kinase mutant strain | inhibition, % at 50 µM | actives 1.8% (n = 190,000) | AID 868, 2007;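 active = inhibition above a set limit, 3 SD over mean compound inhibition, cut at about 8.4% in these data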;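 note: 0% = DMSO-only wells with no growth and 100% = 10 µM 1-NA-PP1 full growth; inhibition rescues growth on 5-FOA so higher OD means more RAM inhibition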
Yeast lifespan up: compounds extending yeast replicative lifespan, primary screen, S. cerevisiae, OD615 | S. cerevisiae growth with nicotinamide; deaD strain in restrictive glucose medium | inhibition of the nicotinamide effect, % at 10 µM | actives 0.68% (n = 130,000);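 active = inhibition above a set limit, placed 3 SD over the median of all compounds, cut at about 26% in these data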;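 note: 0% = nicotinamide-treated wells and 100% = cells grown without nicotinamide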
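Test system – modified budding yeast, DeaD strain · Compound – single dose 10 µM compound, 0.25% DMSO · Times – culture preincubation 4 h, compound exposure 48 h, both 30 °C · Detection – optical density (absorbance) at 615 nm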
RAM efflux-def: 5-FOA growth of efflux-deficient control yeast, dose response, counter-screen for RAM network inhibitor project, S. cerevisiae, OD615; shares compounds with RAM network inh; S. cerevisiae efflux-deficient reporter strain, 5-FOA growth OD615, 2 days; max inhibition, %; 1,200 tested, under 10 active; AID 1305, 2008; call rule not given here;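 note: plate controls were vehicle for no effect and reference inhibitor for full effect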
An asterisk follows results filed as active; / = no result given.

SMILES	Yeast growth inh	RAM network inh	Yeast lifespan up	RAM efflux-def
CCCOc1ccc(CC(=O)NNC(=S)Nc2ccccc2)cc1Br	-27	15*	/	2
CCCOC1(NC(=O)c2ccccc2)C(C)=CC(=O)C=C1C	7	1	-17	/
CCC(C)c1ccc(NC(=S)NCc2ccccc2OC)cc1 (stereo not drawn)	/	11*	/	7
Brc1ccccc1-c1nnc2sc(Cc3ccccc3)nn12	-52	33*	-8	4
Cc1cccc(Oc2cc(NC(=O)c3ccccc3)cc([N+](=O)[O-])c2)c1	-69	13*	-27	2
Cc1ccc(C(=O)c2ccccc2C(=O)OCC(=O)Nc2ccc(SC(F)F)cc2)cc1	-34	13*	5	2
COc1ccc2c(c1)c(=O)oc1cc(OCC(=O)N3CCc4ccccc4C3)ccc12	-51	5	-6	/
C=CCn1c(=O)c(C(=O)Nc2ccccc2C(=O)OCC)c(O)c2ccccc21	-54	14*	12	2
COc1ccc(CCNC(=O)CC2SC(=NCCC(C)C)NC2=O)cc1OC (stereo not drawn)	-15	1	7	/
Cc1noc(NS(=O)(=O)c2ccc(N/C=C\C(=O)c3ccc(Br)cc3)cc2)c1C	/	12*	/	3
C/C(=N\NC(=S)NCc1ccccc1)c1ccc(C(C)(C)C)cc1	26	11*	0	5
Cc1ccc(N=C(NOCc2ccc(Cl)cc2Cl)c2nonc2N)c(C)c1	-52	13*	-8	6
CCCCNC(=O)C(c1ccc(-c2ccccc2)cc1)N(CCN1CCOCC1)C(=O)CCCCCN1C(=O)NC(c2ccc([N+](=O)[O-])cc2)C(C(=O)OCc2ccccc2)=C1C (stereo not drawn)	-16	3	1	/
CC(=O)Nc1ccc(C(=O)OCc2ccc(Cl)cc2)cc1	-24	4	-21	/
Cn1cc(CNC(=O)c2cc(-c3ccccc3)nc3ccc(Br)cc23)cn1	-51	3	-4	/
CCOC(=O)C(C)Sc1nc2c(c(-c3cccs3)c1C#N)CCC2 (stereo not drawn)	-28	12*	4	4
CCOc1ccc(N2C(=O)CC(Sc3ncccn3)C2=O)cc1 (stereo not drawn)	-7	4	-5	/
CC(C)/C=C1\CC/C(=C\c2cccnc2)C1=O	/	1	/	/
Fc1cccc(F)c1-n1c(CN2CCCCC2)csc1=S	/	2	/	/
CCNc1c(N)c(=O)oc2ccccc12	16	2	-4	/
Cc1ccc(CSc2nc3sc(C)c(C)c3c(=O)n2Cc2ccco2)cc1	-60	17*	-9	3
O=C(Nc1nn[nH]n1)c1cc(-c2ccc(Cl)c(Cl)c2Cl)nc2ccccc12	/	3	/	/
CCc1ccccc1OCC(=O)Nc1nc(-c2cccnc2)cs1	/	-1	/	/
Cc1ccc(N2CCN(C(=O)c3cc(C(=O)c4ccccc4C)c[nH]3)CC2)c(C)c1	/	24*	/	2
O=C(NCSc1ccnc(SCNC(=O)c2ccc(F)cc2)n1)c1ccc(F)cc1	-8	5	-9	/
SMILES	Yeast growth inh	RAM network inh	Yeast lifespan up	RAM efflux-def
Cn1/c(=N/NC(=O)c2ccccc2F)sc2ccccc21	/	0	/	/
O=C1NC(=O)/C(=C\c2ccc(OCc3cnc(Cl)s3)cc2)S1	/	3	/	/
CC1(C)C/C(=N\NC(=S)Nc2ccccc2F)c2cc(O)ccc2O1	/	3	/	/
CCc1ccc(NC(=O)Nc2cccc(OC)c2)cc1	/	2	/	/
Cc1cccn2c(CNCC3OCCc4ccccc43)c(C(=O)N3CCCCC3)nc12 (stereo not drawn)	/	1	/	/
CCCCn1c(SCc2cccc([N+](=O)[O-])c2)nc2ccsc2c1=O	-22	8	2	/
OC(c1ccccc1)c1nccc2ccccc12 (stereo not drawn)	/	1	/	/
O=C(COC(=O)c1cc(S(=O)(=O)N2CCCCC2)ccc1N1CCOCC1)NCCc1ccc(F)cc1	/	-1	/	/
CCc1c(O)c(/C(C)=N\O)c(=O)n(-c2ccccc2)c1-c1ccccc1	-13	5	-5	/
CCN1C(=O)/C(=C/c2cc(C)n(C)c2C)SC1=Nc1ccc(OC)cc1	-31	4	-4	/
Cc1sc2nc(SCc3ccccc3)n(Cc3ccco3)c(=O)c2c1C	-42	13*	-9	4
C/C(=N\NC(=S)NCc1ccccc1)c1ccccc1	-21	0	-2	/
CCOC(=O)CNC(=S)N(Cc1cccs1)C1CCCCC1	-19	0	2	/
Cc1cccc2cc(-c3ccccc3)c(-c3ccccc3)c[n+]12	-7	-1	8	/
Cc1nnc(C)n1/N=C/c1cc(Br)ccc1O	-25	0	22	/
Cc1[nH]c2ccccc2c1/C=C/c1nc2ccccc2c(=O)n1-c1ccc([N+](=O)[O-])cc1	-7	11*	4	4
COc1ccc(O[C@H]2C=C[C@@H](c3ccccc3)O[C@@H]2COC(=O)CC/C(C)=N/O[C@@H](C)c2cc(-c3c(C)cc(C)cc3C)no2)cc1	-43	21*	2	4
O=C(O)CCn1cc(/C=N/O)c(-c2cccc([N+](=O)[O-])c2)n1	/	3	/	/
C=CCc1ccc(O)c(-c2ccc(O)c(CC=C)c2)c1	/	-2	/	/
COc1ccc(N(C)S(=O)(=O)c2cccc(C(=O)NCC3CCCCC3)c2)cc1	/	13*	/	2
O=C(Nc1ccccc1Cl)c1cccc(COc2cc(Cl)ccc2Cl)c1	-43	12*	-3	5
C=CCn1c(-c2cccn(Cc3ccc(Cl)cc3)c2=O)n[nH]c1=S	-20	13*	5	9
COc1cccc(CC2(CO)CCCN(CC3=Cc4cc(Cl)ccc4OC3)C2)c1 (stereo not drawn)	/	0	/	/
Cc1ccc(OCC(=O)NNC(=O)C2CCCO2)c(C)c1 (stereo not drawn)	/	1	/	/
CCOC(=O)c1sc(NN=C(C(=O)OC)C(=O)OC)c(C(=O)OCC)c1C	-57	6	2	/
SMILES	Yeast growth inh	RAM network inh	Yeast lifespan up	RAM efflux-def
O=C(COC(=O)c1ccccc1Cc1ccccc1)Nc1ccc(SC(F)F)cc1	-31	14*	2	4
Cc1ccc(OCc2nc(C#N)c(NCc3ccc4c(c3)OCO4)o2)cc1	-51	15*	-19	1
CCc1ccc(NC(=O)CN2C(=O)C(=O)N(Cc3ccccc3)C2=O)cc1	/	2	/	/
Cc1oc(=O)c(NC(=O)c2ccccc2)cc1C(C)O (stereo not drawn)	/	2	/	/
CCOC(=O)c1cc(C(=O)NC(C)c2ccccc2)c(C)[nH]c1=O (stereo not drawn)	/	2	/	/
O=C(O)CCCCn1c(SCc2cc(=O)n3cc(Cl)ccc3n2)nc2ccsc2c1=O	-32	5	5	/
COc1ccc(C(C)(C)C)cc1NC(=O)COC(=O)c1ccc([N+](=O)[O-])o1	/	-1	/	/
CCOc1cc(/C=C/C(=O)OCC(=O)NC2CCS(=O)(=O)C2)ccc1OCc1ccccc1 (stereo not drawn)	/	2	/	/
COc1ccc(CNc2oc(COc3ccc(Cl)cc3)nc2C#N)cc1	-46	13*	-9	3
